The list is not random: actives were taken first. Their share in the collection is about 1.6%.
LEDGF integ inh – blocks HIV-1 LEDGF/p75-dependent DNA integration; TR-FRET IN-LEDGF/p75 DNA integration, Eu/Cy5; inhibition, % at 3.7 µM; 370,000 tested, 0.64% active; AID 743269;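 active = inhibition above the screen-wide mean plus 3 SD, cut at about 13% in these data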;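 also: signal is the Cy5 over europium emission ratio at 671 and 618 nm; 0% = plate median of compound wells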
UHRF1 MBD2 ctr – blocks human UHRF1 binding to methylated DNA | Q96T88 | UHRF1 binding to methylated oligo, TR-FRET | inhibition, % at 4.4 µM | 370,000 tested, 0.75% active | AID 687016; in the data active = inhibition above about 21%;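 also: UHRF1 SRA domain binding a hemimethylated CpG hairpin DNA probe; 0% = median of test compound wells and 100% = reference inhibitor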
TDP2 absorb – TDP2 (human) inhibition, absorbance primary screen. 370,000 tested, 0.34% active. recombinant TDP2, T5PNP hydrolysis, p-nitrophenol absorbance 415 nm. O95551. inhibition, % at 12.8 µM;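 active = inhibition above the mean of all tested compounds plus 3 SD, set per campaign, cut at about 25% in these data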;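 also: 0% = DMSO with enzyme and 100% = buffer with substrate but no TDP2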
Target sequence (O95551 whole entry, looked up): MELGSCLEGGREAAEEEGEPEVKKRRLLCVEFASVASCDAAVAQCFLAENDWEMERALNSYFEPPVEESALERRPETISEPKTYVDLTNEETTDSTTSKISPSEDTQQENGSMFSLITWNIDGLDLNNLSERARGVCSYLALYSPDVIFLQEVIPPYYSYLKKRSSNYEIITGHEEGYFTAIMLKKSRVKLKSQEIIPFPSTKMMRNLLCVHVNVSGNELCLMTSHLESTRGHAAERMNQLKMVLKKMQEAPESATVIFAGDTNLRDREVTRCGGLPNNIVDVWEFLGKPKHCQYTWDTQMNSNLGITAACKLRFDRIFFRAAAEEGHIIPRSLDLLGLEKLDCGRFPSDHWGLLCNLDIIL
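Assay system: recombinant human TDP2 / Reagent: T5PNP substrate at 5 mM, a TopII-DNA adduct mimic / Measured by: epi absorbance from released p-nitrophenol / Evaluation: % inhibition relative to enzyme-containing and enzyme-free wells / Control set: enzyme-free and DMSO wells / Replicates: each compound tested once, singlicate / Schedule: enzyme reaction with compound for 2 h at 37 °C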
MBD2 inh – MBD2-methylated oligo binding inhibition; Q9UBB5; TR-FRET, MBD2 binding to methylated oligonucleotide; inhibition, % at 4.4 µM; 370,000 tested, 0.31% active; AID 686964; in the data active = inhibition above about 13%
* marks the source's active call; other numbers are inactive results.

For CCC1CCc2sc(C(=O)N(C)CC(=O)Nc3cccc(OC)c3)cc2C1 (configuration not stated) the results were LEDGF integ inh 3.0, UHRF1 MBD2 ctr 66.2*, TDP2 absorb 4.3 and MBD2 inh -5.2.
For COc1cc(C(=O)OCC(=O)c2c[nH]c3ccccc23)ccc1OCC(=O)N1CCOCC1 the results were LEDGF integ inh -2.5, UHRF1 MBD2 ctr 3.9, TDP2 absorb -1.1 and MBD2 inh -1.6.
Screening N/C(=N\OC(=O)/C=C/c1ccccc1)c1ccccn1 returned LEDGF integ inh -2.9, UHRF1 MBD2 ctr 24.1*, TDP2 absorb -1.7 and MBD2 inh 2.9.
NC(=NCc1ccccc1)NC(=O)OCc1ccccc1 was read as LEDGF integ inh 0.8, UHRF1 MBD2 ctr -2.7, TDP2 absorb 4.7 and MBD2 inh 2.3.
CCOC(=O)[C@]12CCCCC/C=C\1N(CCc1ccc(Cl)cc1)C(=O)[C@H]2CC(=O)NCCCCc1ccccc1 was read as LEDGF integ inh -3.0, UHRF1 MBD2 ctr 2.0, TDP2 absorb -2.0 and MBD2 inh -1.2.
CC(C)(C)c1ccc(-c2nc(C#N)c(N3CCC(C(N)=O)CC3)o2)cc1 was read as LEDGF integ inh 3.6, UHRF1 MBD2 ctr 0.8, TDP2 absorb -7.0 and MBD2 inh -1.9.
For O=C(NC1CCC1)c1ccc(C#Cc2cccc(F)c2)cn1 the results were LEDGF integ inh 4.9, UHRF1 MBD2 ctr 17.3, TDP2 absorb 2.6 and MBD2 inh 6.7.
O=C(O)CCNc1cc(N2CCN(C(=O)c3ccco3)CC2)c2noc3c2c1C(=O)c1ccccc1-3 was read as LEDGF integ inh -0.7, UHRF1 MBD2 ctr 11.9, TDP2 absorb 38.0* and MBD2 inh -9.7.
Cc1cc(C)n2nc(C(=O)Nc3ccn(Cc4ccccc4C)n3)cc2n1 was read as LEDGF integ inh 1.6, UHRF1 MBD2 ctr 22.9*, TDP2 absorb -12.4 and MBD2 inh -2.5.
O=C(CSc1ccccc1)N1CCC(Oc2cccnc2)CC1 was read as LEDGF integ inh 2.1, UHRF1 MBD2 ctr -2.9, TDP2 absorb 1.5 and MBD2 inh 1.8.
Screening COc1ccc(C(C[N+](=O)[O-])c2c(C)cc3ccccn23)cc1 (configuration not stated) returned LEDGF integ inh 1.8, UHRF1 MBD2 ctr 1.8, TDP2 absorb -10.2 and MBD2 inh 1.3.
CCC(NC(=O)c1ccc2c(ccn2Cc2cccc(-c3ccc(C(=O)O)cc3)c2)c1)c1ccccc1 (configuration not stated) was read as LEDGF integ inh 3.3, UHRF1 MBD2 ctr 4.6, TDP2 absorb -4.3 and MBD2 inh 3.2.
Screening Clc1ccc(-c2nnc3sc(-c4ccc(Br)o4)nn23)cc1 returned LEDGF integ inh 3.4, UHRF1 MBD2 ctr -1.4, TDP2 absorb -3.0 and MBD2 inh 4.6.
`CC(C)(C)c1ccc(S(=O)(=O)NNC(=O)C2CCN(Cc3cccc(F)c3)CC2)cc1` gave LEDGF integ inh -0.6, UHRF1 MBD2 ctr 23.6*, TDP2 absorb -6.1 and MBD2 inh -2.7.
For Cc1onc(-c2c(F)cccc2Cl)c1C(=O)c1ccc(F)cc1 the results were LEDGF integ inh 0.6, UHRF1 MBD2 ctr 72.6*, TDP2 absorb -15.3 and MBD2 inh -4.1.
`COC(=O)c1cc(-c2cccs2)c(=O)n2c1CCC2` gave LEDGF integ inh -1.7, UHRF1 MBD2 ctr -9.2, TDP2 absorb -3.4 and MBD2 inh -2.3.
For CCCCCCN1CCN(C2CN(Cc3cn(Cc4ccc(C(F)(F)F)cc4)nn3)S(=O)(=O)C2)CC1 (configuration not stated) the results were LEDGF integ inh 3.0, UHRF1 MBD2 ctr 19.8, TDP2 absorb -4.9 and MBD2 inh -2.8.
`Cn1nc(C(C)(C)C)cc1N1C(=O)CCC1(C)C(=O)NCc1ccccc1` (configuration not stated) gave LEDGF integ inh -1.4, UHRF1 MBD2 ctr 1.0, TDP2 absorb -0.1 and MBD2 inh 3.5.
CCOC(=O)[C@@]12CN(C(=O)OC(C)(C)C)CC=C1N(Cc1ccc(OC)cc1)C(=O)[C@H]2CC(=O)NCc1cccs1 was read as LEDGF integ inh 4.2, UHRF1 MBD2 ctr 0.2, TDP2 absorb 2.1 and MBD2 inh -0.7.
Screening COC(=O)c1ccc2nc(C3CCCCC3)c(CC(C)(C)C)n2c1 returned LEDGF integ inh -4.1, UHRF1 MBD2 ctr 21.3*, TDP2 absorb -4.5 and MBD2 inh 0.2.
CCN(C(=O)COC(=O)c1cc([N+](=O)[O-])ccc1N1CCOCC1)C1CCCCC1 was read as LEDGF integ inh -2.8, UHRF1 MBD2 ctr 26.3*, TDP2 absorb 17.5 and MBD2 inh -4.2.
CCn1c(SCc2nc3sc(C(=O)O)c(C)c3c(=O)[nH]2)nc2ccccc21 was read as LEDGF integ inh 5.6, UHRF1 MBD2 ctr 24.9*, TDP2 absorb 1.7 and MBD2 inh 6.9.
Screening CCCC(=O)OC12CCCN(C1)/C(=C/c1cccc(Cl)c1)C2 (configuration not stated) returned LEDGF integ inh -1.3, UHRF1 MBD2 ctr 0.1, TDP2 absorb -1.6 and MBD2 inh 3.7.
`N=C1C(c2nc3ccccc3s2)=C(O)CN1NC(=O)c1ccccc1[N+](=O)[O-]` gave LEDGF integ inh -0.5, UHRF1 MBD2 ctr 0.5, TDP2 absorb 5.1 and MBD2 inh 3.4.
CCCCN(C)C(=O)c1cn(C(C)c2ccccc2)nn1 (configuration not stated) was read as LEDGF integ inh -4.2, UHRF1 MBD2 ctr 3.7, TDP2 absorb 6.5 and MBD2 inh 2.4.
For Cc1cccc(C)c1NC(=O)CN(C1CCCCC1)S(C)(=O)=O the results were LEDGF integ inh -0.1, UHRF1 MBD2 ctr 27.9*, TDP2 absorb 1.2 and MBD2 inh 0.0.
Screening O=C1/C(=C/c2cccs2)CCC/C1=C\c1cccs1 returned LEDGF integ inh 19.8*, UHRF1 MBD2 ctr 8.8, TDP2 absorb 5.1 and MBD2 inh 0.6.
Screening Cc1cc2c(cc1C)C(=O)CCC2 returned LEDGF integ inh 2.0, UHRF1 MBD2 ctr 23.9*, TDP2 absorb 4.7 and MBD2 inh 1.4.
COc1ccccc1CNC(=O)C(NS(=O)(=O)c1cccc2nsnc12)C(C)C (configuration not stated) was read as LEDGF integ inh 3.2, UHRF1 MBD2 ctr 6.2, TDP2 absorb 8.2 and MBD2 inh 0.8.
Screening CCCNS(=O)(=O)c1ccc(OCC(=O)Nc2ccc3c(c2)OCCO3)cc1 returned LEDGF integ inh -2.0, UHRF1 MBD2 ctr 24.3*, TDP2 absorb 5.2 and MBD2 inh 5.0.
For COc1ccc(OC)c(S(=O)(=O)N(C)CC(=O)O)c1 the results were LEDGF integ inh -1.4, UHRF1 MBD2 ctr -1.7, TDP2 absorb 7.6 and MBD2 inh -3.0.
`COCCN(Cc1ccc(C)cc1)C(=O)[C@H]1O[C@@H](n2cnc(C(N)=O)n2)[C@H](O)[C@@H]1O` gave LEDGF integ inh 1.8, UHRF1 MBD2 ctr 3.7, TDP2 absorb 5.6 and MBD2 inh -3.8.

Screens from PubChem BioAssay.
